Measurements as given in paper PMC3132447 (Diabetes, Obesity & Metabolism, 2011).
Marks after values point to notes of the source that are not given here.

Tests used:
[1] = subcutaneously injected; cited from earlier work
[2] = test system: obese subjects with type 2 diabetes; test: Postprandial plasma glucose after a standardized test meal; assay type: in vivo, human; conditions: n = 30; for Time to 10% of total glucose AUC / Time to 20% of total glucose AUC / Time to ΔGLUmax: 0.2 U/kg s.c. before standardized meal, obese T2DM, median
Method in brief: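 Same crossover, fasting, 0.2 U/kg s.c. premeal dosing and standardized 692-kcal meal. Plasma glucose was sampled at −20, −10 and 0 min, every 10 min to 2 h, then every 15 min to 6 h. AUCs used the linear trapezoidal rule; incremental AUCs and GLUmax used ANOVA (subject, treatment, sequence, period). Ratio 90% CIs used Fieller's theorem on untransformed data; times used Wilcoxon with Hodges–Lehmann 90% CI.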

[3] = Serum insulin analogue concentrations after subcutaneous bolus; assay type: in vivo, human; conditions: n = 30; for Time to fraction of total insulin AUC (10%) / Time to fraction of total insulin AUC (20%) / Tmax (time to peak insulin concentration) / Insulin AUC0–1 h/AUC0–6 h, geometric mean / Insulin AUC0–2 h/AUC0–6 h, arithmetic mean (value in brackets) / Insulin AUC0–2 h/AUC0–6 h, geometric mean / Insulin AUC0–4 h/AUC0–6 h, arithmetic mean (value in brackets) / Insulin AUC0–4 h/AUC0–6 h, geometric mean: 0.2 U/kg s.c. before standardized meal, obese T2DM; for Time to fraction of total insulin AUC (10%) / Time to fraction of total insulin AUC (20%) / Tmax (time to peak insulin concentration): median; for Insulin AUC0–1 h/AUC0–6 h, geometric mean / Insulin AUC0–2 h/AUC0–6 h, arithmetic mean (value in brackets) / Insulin AUC0–2 h/AUC0–6 h, geometric mean / Insulin AUC0–4 h/AUC0–6 h, arithmetic mean (value in brackets) / Insulin AUC0–4 h/AUC0–6 h, geometric mean: serum analogue
Method in brief: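 Same crossover and 0.2 U/kg s.c. premeal dosing in obese T2DM (n = 30). Serum test insulin analogue was measured by an analogue-specific kit at a central laboratory over 6 h. Non-compartmental analysis gave Cmax, Tmax and linear-trapezoidal AUC fractions. Ratios with 90% CI used ANOVA on ln-transformed data; times used Hodges–Lehmann 90% CI for median differences.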

[4] = test system: NEFA; test: Non-esterified fatty acid; assay type: in vivo, human; conditions: for Mean NEFA concentration after subsequent increase / Time of lowest mean NEFA concentration: 0.2 U/kg s.c. before standardized meal; for Mean NEFA concentration after subsequent increase: after the nadir, within 6-h period; for Time of lowest mean NEFA concentration / Mean NEFA concentration at start (before decrease): obese T2DM; for Mean NEFA concentration at start (before decrease): baseline
Method in brief: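 Obese T2DM adults (n = 30) fasted 12 h with oral agents withheld. In a randomized two-way crossover with a 7-day washout, they received 0.2 U/kg s.c. of test insulin analogue within 2 min before a 692-kcal meal (54% carbohydrate, 17% protein, 28% lipid) eaten within 30 min. Plasma NEFA was sampled from −20 min to 6 h by validated kit; mean profiles.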

[5] = test system: obese subjects with type 2 diabetes; test: Hypoglycaemia and adverse events; assay type: in vivo, human; conditions: for Severe hypoglycaemia / Subjects with hypoglycaemia with blood glucose below 56 mg/dl / Subjects with an episode of hypoglycaemia 3–6 h after insulin administration: 0.2 U/kg s.c.; for Subjects with an episode of hypoglycaemia 3–6 h after insulin administration: blood glucose <70 mg/dl
[6] = point estimate (90% CI), Fieller's Theorem, untransformed data
[7] = point estimate (90% CI), Hodges and Lehmann method
[8] = point estimate (90% CI), ln-transformed data

Substance	Time to 10% of total glucose AUC [2]	Time to 20% of total glucose AUC [2]	Time to ΔGLUmax [2]	Time to fraction of total insulin AUC (10%) [3]	Time to fraction of total insulin AUC (20%) [3]	Tmax (time to peak insulin concentration) [3]	Insulin AUC0–1 h/AUC0–6 h, geometric mean [3] [%]	Insulin AUC0–2 h/AUC0–6 h, arithmetic mean (value in brackets) [3] [%]	Insulin AUC0–2 h/AUC0–6 h, geometric mean [3] [%]	Insulin AUC0–4 h/AUC0–6 h, arithmetic mean (value in brackets) [3] [%]	Insulin AUC0–4 h/AUC0–6 h, geometric mean [3] [%]	Mean NEFA concentration after subsequent increase [4] [mmol/L]	Time of lowest mean NEFA concentration [4] [min]	Mean NEFA concentration at start (before decrease) [4] [mmol/L]	Severe hypoglycaemia [5]	Subjects with hypoglycaemia with blood glucose below 56 mg/dl [5]	Subjects with an episode of hypoglycaemia 3–6 h after insulin administration [5] [subjects]	also measured
regular human insulin [RHI]																		Duration of action [1]: > 8 h; Time of peak effect after dosing [1]: 3 h
insulin aspart	40.0 ^† min	65.0 ^† min	59.5 ^† min	60.5 ^† min	91.0 ^† min	93.0 ^† min	11	3.6	35	4.3	77	0.31	120	0.51	no cases of severe hypoglycaemia requiring intervention	eight	15	Time of the remaining hypoglycaemia episodes after administration ([5]; episodes outside 3–6 h, one value per episode): 60 min
insulin glulisine	40.0 ^† min	67.5 ^† min	60.0 ^† min	60.0 ^† min	90.0 ^† min	120.0 ^† min	14	3.6	36	4.3	78	0.32	180	0.50	no cases of severe hypoglycaemia requiring intervention	Five	10	GLUmax, mean ratio glulisine/aspart [2, 6]: 94% (90–99); Glucose AUC0–1 h, mean ratio glulisine/aspart [2, 6]: 94% (90–99); Glucose AUC0–1 h/AUC0–6 h, mean ratio glulisine/aspart [2, 6]: 95% (92–99); Glucose AUC0–2 h/AUC0–6 h, mean ratio glulisine/aspart [2, 6]: 96% (94–99); Glucose AUC0–4 h/AUC0–6 h, mean ratio glulisine/aspart [2, 6]: 99% (97–100); Glucose AUC0–6 h, mean ratio glulisine/aspart [2, 6]: 98% (95–104); ΔGLUmax, mean ratio glulisine/aspart [2, 6]: 81% (70–100); Time to 10% of total glucose AUC, median difference glulisine vs aspart [2, 7]: -2 min; Time to 20% of total glucose AUC, median difference glulisine vs aspart [2, 7]: 0 (−4 to 3) min; Time to ΔGLUmax, median difference glulisine vs aspart [2, 7]: -5 min; GLUmax, mean difference glulisine vs aspart ([2]; point estimate (90% CI), analysis of variance, untransformed data): -11 mg/dL; Tmax, median difference glulisine vs aspart [3, 7]: 17 min; Insulin AUC0–1 h/AUC0–6 h, mean ratio glulisine/aspart [3, 8]: 127% (106–152); Insulin AUC0–2 h/AUC0–6 h, mean ratio glulisine/aspart [3, 8]: 103% (95–110); Insulin AUC0–4 h/AUC0–6 h, mean ratio glulisine/aspart [3, 8]: 101% (99–103)
